In ChEMBL document CHEMBL1208680, “Synthesis and cytotoxicity screening of substituted isobenzofuranones designed from anacardic acids” (Eur J Med Chem, 2010):
≈ marks a conversion by molar mass, not a printed value. Calls of active or inactive are those of the source. No cut-off for these calls is given here.

Columns and labels:
[1] = tested on: HL-60; assay: Cytotoxicity against human HL60 cells after 72 hrs by MTT assay; format: functional, cell-based; details: HL-60, 72 h
Summary of the method: (§1)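 Cell lines obtained from NCI, kept in RPMI 1640 with 10% FBS, 2 mM glutamine and penicillin/streptomycin at 37 °C, 5% CO2. Seeding: HL-60 0.3 × 10⁶, SF295 0.6 × 10⁵, MDA-MB435 0.1 × 10⁶ cells/mL. Compounds were added 24 h after seeding at 0.39–25.00 in 0.1% DMSO and left for 72 h. MTT at 0.5 mg/mL was added for 3 h, formazan dissolved in DMSO, absorbance read at 595 nm. IC50 by non-linear regression, triplicate, two independent experiments. Doxorubicin served as positive control.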

[2] = tested on: SF-295; assay: Cytotoxicity against human SF295 cells after 72 hrs by MTT assay; format: functional, cell-based; details: SF-295, 72 h; summary of the method: as §1
[3] = tested on: MDA-MB-435; assay: Cytotoxicity against human MDA-MB-435 cells after 72 hrs by MTT assay; format: functional, cell-based; details: MDA-MB-435, 72 h; summary of the method: as §1
[4] = tested on: PBMC; assay: Cytotoxicity against human PBMC after 72 hrs by Alamar blue assay; format: cell-based
Summary of the method: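 PBMC were isolated from heparinized blood of healthy donors on Histopaque-1077 and cultured in RPMI 1640 with 20% FBS plus 2% phytohaemagglutinin. Compounds were added after 24 h at 0.39–25.00 in 0.1% DMSO for 72 h. Alamar Blue was added 24 h before the end. Absorbance at 570 and 595 nm was converted to % reduced. IC50 by non-linear regression, triplicate, two independent experiments.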

[5] = tested on: HL-60; assay: Induction of apoptosis in human HL60 cells assessed as reduction of cells in intact membrane at 6 ug/ml by AO/BE staining; format: functional, cell-based
[6] = tested on: HL-60; assay: Induction of apoptosis in human HL60 cells assessed as increase in DNA strand breaks after 12 hrs by Comet assay; format: functional, cell-based
Summary of the method: (§2)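 Alkaline comet assay on HL-60 cells exposed for 3, 6, 12 or 24 h. Lysis at pH 10, 4 °C, at least 1 h. Unwinding for 20 min in 300 mM NaOH/1 mM EDTA (pH >13), then electrophoresis at 0.81 V/cm for 20 min, 4 °C. Tail classes 0–4 were scored visually on 300 cells and converted to a damage index of 0–400. Vehicle was 0.1% DMSO.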

[7] = tested on: HL-60; assay: Cytotoxicity against human HL60 cells assessed as cell viability by BrdU incorporation assay; format: functional, cell-based
Summary of the method: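 HL-60 cells at 0.3 × 10⁶ cells/mL were treated for 24 h, with BrdU added for the final 3 h. Cytospin slides were stained by peroxidase immunocytochemistry with diaminobenzidine and haematoxylin counterstain. Two hundred cells per sample were scored for % BrdU-positive. Vehicle was 0.1% DMSO and the positive control doxorubicin. Mean ± S.E.M. from three independent experiments in triplicate.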

[8] = tested on: HL-60; assay: Induction of apoptosis in human HL60 cells assessed as reduction in viable cells after 24 hrs; format: functional, cell-based
Summary of the method: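 HL-60 cells were exposed for 24 h. Cells were stained with acridine orange and ethidium bromide (each 100 in PBS) and examined by fluorescence microscopy, 300 cells counted per point. Vehicle was 0.1% DMSO; doxorubicin was the positive control. Three independent experiments in triplicate, ANOVA with Newman-Keuls test.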

[9] = tested on: HL-60; assay: Induction of apoptosis in human HL60 cells assessed as reduction of cells in intact membrane at 3 ug/ml by AO/BE staining; format: functional, cell-based
[10] = tested on: HL-60; assay: Induction of apoptosis in human HL60 cells assessed as increase in DNA damage after 24 hrs by Comet assay; format: functional, cell-based; summary of the method: as §2
[11] = tested on: HL-60; assay: Induction of apoptosis in human HL60 cells assessed as increase in DNA damage by Comet assay; format: functional, cell-based; details: TDE = time-dependent effect; summary of the method: as §2
[12] = tested on: HL-60; assay: Induction of apoptosis in human HL60 cells assessed as increase in DNA double strand breaks after 24 hrs by Comet assay; format: functional, cell-based
Summary of the method: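 Neutral comet assay on HL-60 cells treated for 24 h at 6. Electrophoresis in 100 mM Tris/300 mM sodium acetate, pH 8.5, after 60 min equilibration, then 60 min at 0.5 V/cm. Damage index was scored visually. Vehicle was 0.1% DMSO.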

| Compound | IC50 [1] [µg/mL] | IC50 [2] [µg/mL] | IC50 [3] [µg/mL] | IC50 [4] [µg/mL] | Activity [5] | Activity [6] | Activity [7] | Activity [8] | Activity [9] | Activity [10] | Activity [11] | Activity [12] |
| --- | --- | --- | --- | --- | --- | --- | --- | --- | --- | --- | --- | --- |
| CCCCCCCCCCCCCC(O)C1OC(=O)c2c(OC)cccc21 (racemic) | 21 (≈ 55.8 µM) | > 25 | 12.3 (≈ 32.6 µM) | > 25 | Active | Active | Active |  |  |  |  |  |
| CCCCCCCCCCCCCCC(Br)c1cccc(OC)c1C(=O)OC (stereo unspecified) | > 25 | > 25 | > 25 | > 25 |  |  |  |  |  |  |  |  |
| CCCCCCCCCCCCCCCc1cccc(OC)c1C(=O)OC | > 25 | > 25 | > 25 | > 25 |  |  |  |  |  |  |  |  |
| COc1cccc2c1C(=O)c1c(O)c3c(c(O)c1C2=O)C[C@@](O)(C(=O)CO)C[C@@H]3O[C@H]1C[C@H](N)[C@H](O)[C@H](C)O1 [DOXORUBICIN] |  | 0.04 (≈ 0.0736 µM) | 0.03 (≈ 0.0552 µM) |  |  |  |  |  |  |  |  |  |
| CCCCCCCCCCCCC/C=C/c1cccc(OC)c1C(=O)OC | 9.96 (≈ 26.6 µM) | 12.8 (≈ 34.3 µM) | 3.31 (≈ 8.84 µM) | 19.8 (≈ 52.9 µM) | Active | Active | Active | Dose-dependent effect |  |  |  |  |
| CCCCCCCCCCCCCC(=O)C1OC(=O)c2c(OC)cccc21 (racemic) | 3.24 (≈ 8.65 µM) | 10.1 (≈ 26.9 µM) | 8.7 (≈ 23.2 µM) | 14.5 (≈ 38.7 µM) | Active |  | inactive | Dose-dependent effect | Active | Dose-dependent effect | tde | Active |
